This is an account of results in ChEMBL document CHEMBL5104201, “Prodrugs of a 1-Hydroxy-2-oxopiperidin-3-yl Phosphonate Enolase Inhibitor for the Treatment of ENO1-Deleted Cancers” (J Med Chem, 2022).

By pIC50 is commonly meant the negative decadic logarithm of the IC50, by convention in mol/L.

Series [1] in a line: Cytotoxicity against human LN-319 cells expressing ENO1 assessed as cell growth inhibition incubated for 6 days by cystal violet staining based analysis. The series is classed as functional. The settings on record: LN-319, 144 h.
A short description of series [2]: Stability of compound in culture media incubated for 72 hrs by 31P-NMR analysis. The series is classed as physicochemical. The essentials:
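Prodrug (final 2 mM unless stated otherwise) in 80% DMEM with 20% D2O, kept at 37 °C between timepoints. Species followed by 31P NMR (CPD, 500 scans).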

Series [3] in a line: Stability of compound in human plasma incubated for 3 hrs by 31P-NMR analysis. The format is ADME, cell-free. The essentials: (§1)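 Prodrug dissolved in DMSO and added to 80% human serum/plasma with 20% D2O, final 2 mM unless stated otherwise. Samples held at 37 °C between timepoints. Read by 31P NMR (CPD, 500 scans), with 1H–31P HSQC where applicable. Peaks integrated and normalised to the phosphate peak at 0 ppm.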

A short description of series [4]: Stability of compound in phosphate buffer at pH 7 incubated for 3 hrs. The series is classed as physicochemical. The settings on record: pH 7, 3 h. The essentials: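 Stability followed by 31P NMR in 5 mM phosphate-buffered D2O at pH 7.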
Series [5] in a line: Stability of compound in human serum incubated for 72 hrs by 31P-NMR analysis. The format is ADME, cell-free. Summed up: as §1
Series [6] in a line: Prodrug conversion in human plasma assessed as (1-hydroxy-2-oxopiperidin-3-yl) phosphonic acid formation measured after 3 hrs by 31P-NMR analysis. The series is classed as ADME, cell-free. The essentials:
as §1

Series [7] can be described thus: Metabolic stability of the compound in human serum measured over 9 hrs by 31P-NMR analysis. The format is ADME, cell-free. Summed up: as §1
Series [8] in a line: Metabolic stability of the compound in human serum measured over 366 hrs by 31P-NMR analysis. The format is ADME, cell-free. The essentials: as §1
The nature of series [9]: Metabolic stability of the compound in human serum measured over 16 hrs by 31P-NMR analysis. The series is classed as ADME, cell-free. The essentials:
as §1

Series [10] relates to Panel NCI-60 (60 carcinoma cell lines). The experiment in a line: Cytotoxicity against human NCI-60 cells assessed as reduction in cell viability at 10 uM incubated for […]. The series is classed as functional. Summed up: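 NCI DTP one-dose screen: single 10 μM dose, […], across the 60-line panel (some lines absent when unavailable). Cells kept in RPMI 1640 with 5% FBS and 2 mM L-glutamine, seeded at 5000–40,000 cells/well by doubling time. Percent growth given relative to drug-free untreated control and to cell number at time zero.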

Series [11] is described as follows: Metabolic stability of the compound in human serum over 12 hrs by 31P-NMR analysis. The format is ADME, cell-free. The essentials:
as §1

The structures appear in SMILES notation. pIC50: −log10 of the molar value. Some results are limits rather than exact numbers.

Turning to `N#CCOP(=O)(NCc1ccccc1)C1CCCN(O)C1=O` (configuration not stated), the pIC50 in series [1] is 6.11. In the case of `CC(C)C(=O)ON1CCCC(P2(=O)OCc3ccccc3O2)C1=O` (configuration not stated), the Stability entry in [2] is recorded as “Stable”; in [3], “Unstable”; in [4] it was “Stable”; in series [5] it was “Stable”. In addition, in series [6], the Drug metabolism result is “Metabolite_Detected”.

Take `O=C1C(P(=O)(NCc2ccccc2)Oc2ccc(F)cc2)CCCN1O` (configuration not stated): the pIC50 in series [1] is less than 4.00.

Regarding `CC(C)(C)C(=O)OCOP(N)(=O)C1CCCN(O)C1=O` (configuration not stated), the pIC50 in series [1] was 3.37. Same read-out and setting: under `CC(C)OC(=O)[C@H](C)NP(=O)(N[C@@H](C)C(=O)OC(C)C)C1CCCN(O)C1=O` (some centres not stated) stands less than 4.00; under `O=C1C(P(=O)(O)O)CCCN1O` (configuration not stated), 2.52; under `CN(C)P(=O)(OCOC(=O)C(C)(C)C)C1CCCN(O)C1=O` (configuration not stated), 4.89.

As to `CC(C)OC(=O)[C@H](C)NP(=O)(Oc1ccccc1)C1CCCN(O)C1=O` (some centres not stated), the Stability result in series [7], in series [8] and in series [9] was “Stable” each time.

In the case of `CC(C)(C)C(=O)OCOP(=O)(NCc1cccc(F)c1)C1CCCN(O)C1=O` (configuration not stated), in series [1], the pIC50 was 5.62.

In the case of `O=C1C(P(=O)(NCc2ccccc2)OCOC(=O)N2CCC(N3CCCCC3)CC2)CCCN1O` (configuration not stated), the pIC50 in series [1] is less than 4.00.

For `CC(C)(C)C(=O)OCOP(=O)(OCOC(=O)C(C)(C)C)C1CCCN(O)C1=O` (configuration not stated), in [10], the Activity is on record as 7.1%. In addition, in series [11], the Stability result was “Unstable”. On to `CCCCCCCCCCCCCCCCOCCCOP(=O)(O)C1CCCN(O)C1=O` (configuration not stated), for which, in series [10], the Activity came out at 14%. In the case of `CCCCCCCCCCCCNP(=O)(O)C1CCCN(O)C1=O` (configuration not stated), in series [1], the pIC50 is less than 4.00. For `CNP(=O)(OCOC(=O)C(C)(C)C)C1CCCN(O)C1=O` (configuration not stated), the pIC50 in [1] was 5.27.

Take `N#CCOP(=O)(OC#N)C1CCCN(O)C1=O` (configuration not stated): the pIC50 in [1] was less than 4.00.
